# PfGluPho inh = PfG6PD (Plasmodium falciparum) enzyme inhibition; PfGluPho enzyme, NADPH resazurin-diaphorase fluorescence; inhibition, % at 20 µM; actives 0.78% (n = 350,000);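 active means inhibition reaching at least a set limit at 20 µM in the primary screen, cut at about 59% in these data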;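 further: 0% = DMSO wells with substrate and 100% = DMSO wells lacking glucose-6-phosphate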
# Diaph inh CS = inhibits diaphorase or chemically oxidizes, flagging diaphorase assay artifacts. inhibition, % at 20 µM. AID 1217. actives 0.69% (n = 190,000). diaphorase resazurin-to-resorufin fluorescence, NADH, 16 min; bacterial (C. kluyveri) enzyme, not human;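 active means primary screen inhibition at 20 µM above a set limit, cut at about 50% in these data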;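 further: plate controls were DMSO with full reaction for no effect and wells lacking NADH for full effect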
#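 material = Clostridium kluyveri diaphorase enzyme | amount = 0.14 U/mL diaphorase, enzyme working solution | schedule = incubation 16 min, room temperature | detection = fluorescence of resorufin formed from resazurin, Ex 544/Em 590 nm | benchmarks = positive control minus NADH, DMSO neutral control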
# G6PDH counter = L. mesenteroides G6PDH inhibition counter-screen; AID 1020; inhibition, % at 5 µM; actives 0.12% (n = 200,000); Purified L. mesenteroides G6PDH, diaphorase/resazurin coupled fluorescence, 45 min; in the data active means inhibition above about 50%
# HKDC1 inh = inhibitors of human hexokinase HKDC1; recombinant HKDC1, G6PDH/diaphorase resazurin coupled fluorescence; actives 0.16% (n = 340,000); inhibition, % at 20 µM;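 active means inhibition above about 35% when tested at 20 µM, limit read from the data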;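 further: plate controls were DMSO wells with enzyme for no effect and DMSO wells lacking enzyme for full effect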
# Target sequence (Q2TB90 whole entry, looked up): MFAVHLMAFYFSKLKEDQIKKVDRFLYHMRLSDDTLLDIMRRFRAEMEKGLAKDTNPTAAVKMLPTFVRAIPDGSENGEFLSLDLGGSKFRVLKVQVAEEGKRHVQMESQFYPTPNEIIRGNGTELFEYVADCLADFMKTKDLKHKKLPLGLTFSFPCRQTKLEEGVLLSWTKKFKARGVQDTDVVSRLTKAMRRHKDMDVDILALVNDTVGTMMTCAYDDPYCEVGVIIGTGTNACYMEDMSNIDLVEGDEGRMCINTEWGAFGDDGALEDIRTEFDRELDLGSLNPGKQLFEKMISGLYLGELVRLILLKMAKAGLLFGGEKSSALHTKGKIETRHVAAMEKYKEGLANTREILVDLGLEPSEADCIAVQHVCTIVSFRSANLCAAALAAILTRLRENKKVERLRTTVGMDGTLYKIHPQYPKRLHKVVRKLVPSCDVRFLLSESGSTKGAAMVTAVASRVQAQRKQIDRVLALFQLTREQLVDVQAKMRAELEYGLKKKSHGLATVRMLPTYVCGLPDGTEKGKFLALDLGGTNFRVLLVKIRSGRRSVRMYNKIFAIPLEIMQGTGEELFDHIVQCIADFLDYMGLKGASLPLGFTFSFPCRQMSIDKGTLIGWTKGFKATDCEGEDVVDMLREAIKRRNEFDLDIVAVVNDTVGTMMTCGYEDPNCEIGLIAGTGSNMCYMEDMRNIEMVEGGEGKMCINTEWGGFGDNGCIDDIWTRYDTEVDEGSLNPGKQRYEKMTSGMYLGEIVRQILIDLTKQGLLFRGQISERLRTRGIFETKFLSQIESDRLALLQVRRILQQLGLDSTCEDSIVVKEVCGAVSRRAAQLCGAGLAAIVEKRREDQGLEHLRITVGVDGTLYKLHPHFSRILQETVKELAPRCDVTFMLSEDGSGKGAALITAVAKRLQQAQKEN
#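 Assay system – recombinant HKDC1 (HK5) hexokinase enzyme, produced in-house · Input – HKDC1 at 5 µg/mL · Reagent – glucose plus 1 mM ATP as hexokinase substrates · Timing – 90 min reaction incubation at room temperature, dark · Measured by – G6PDH/diaphorase-coupled fluorescence, 1 mM NADP, 100 µM resazurin, 525/613 nm · Benchmarks – DMSO-enzyme wells negative, buffer-substituted wells positive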
# Diaph act CS = diaphorase activation or chemical reduction counter-screen; Diaphorase/resazurin coupled assay, resorufin fluorescence, 16 min; stronger effect = higher value; 1 = vehicle wells, 0 = NADH-free wells; activation factor at 20 µM; actives 0.005% (n = 190,000); AID 1229;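 active means diaphorase activity raised at least twofold by the compound at 20 µM; inactive means activation factor below 2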
#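 Material: bacterial diaphorase enzyme (C. kluyveri); amount: enzyme 0.07 U/mL final; reagent: NADH substrate 0.114 mM plus resazurin dye 0.1 mM, final; doses: single compound dose of 20 µM, 1% DMSO final; timing: 16 min enzyme reaction, ambient temperature; measured by: fluorescence of resorufin, 544 nm excitation, 590 nm emission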
# * hit, by the source's call; / = not tested or not shown. Sampled rows, rich in hits. Any-hit rate of the full collection: about 1.3%.
SMILES,PfGluPho inh,Diaph inh CS,G6PDH counter,HKDC1 inh,Diaph act CS
CCCCNC(=O)c1ccc2nc(-c3ccco3)c(-c3ccco3)nc2c1,44,53*,-28,19,0.5
Cc1cc(NC(=O)c2ccc(OCC3CCCO3)cc2)ccc1Br (centres undefined),2,/,/,/,/
CC(=O)NC(C(=O)c1ccccc1)N1CCCCC1 (centres undefined),-1,/,/,-4,/
Cc1ccc(S(=O)(=O)N2CCOC2CNC(=O)C(=O)NCCCc2ccccc2)cc1 (centres undefined),1,/,/,-6,/
CC(C)(C)c1ccc(-c2noc(CCC(=O)NCc3ccco3)n2)cc1,8,6,1,3,0.9
COc1ccc(CN2CCN(S(=O)(=O)c3ccc(NC(C)=O)cc3)CC2)cc1OC,7,12,8,-7,0.9
O=C(CSc1nc2ccccc2s1)Nc1cc(C(=O)O)cc(C(=O)O)c1,-2,62*,7,-3,0.4
O=C(OCc1nnc(-c2ccccc2)o1)C1CC(=O)N(c2ccccc2)C1 (centres undefined),-10,/,/,5,/
O=[N+]([O-])c1cnc(Sc2ccncn2)s1,19,/,/,-1,/
CC1=CSC2=NC(C(F)(F)F)(C(F)(F)F)NC(=O)N12,-6,/,/,-2,/
COc1cc(NC(C)CCCN)c2ncccc2c1 (centres undefined),30,/,/,13,/
O=[N+]([O-])c1cc(O)c2ncccc2c1,55,52*,43,10,0.5
CN(C)c1ccc(N=Cc2cccn2C)cc1,77*,/,/,8,/
Oc1ccc(CNc2ccccc2F)c2cccnc12,-1,89*,20,-20,0.1
COc1ccc(N=c2ssnc2Cl)cc1,83*,11,-1,-55,0.9
N#Cc1c(-c2cccs2)nc(SCC(=O)c2cccs2)[nH]c1=O,-14,65*,-3,-1,0.3
O=C(Nc1ccc([N+](=O)[O-])cc1Cl)c1cccc([N+](=O)[O-])c1,5,/,/,/,/
COc1cc2[nH]c(=S)nc(NC3CCCCCC3)c2cc1OC,7,75*,-3,6,0.2
Cc1ccc2ccccc2[n+]1CCCS(=O)(=O)[O-],-1,7,2,-1,0.9
Cc1nc2c(C(=O)NCCc3ccccc3)c[nH]n2c(=O)c1Cl,8,79*,14,4,0.2
COc1cc(NC(c2ccccc2)c2ccccc2)cc(OC)c1OC,36,77*,15,2,0.2
CCOC(=O)NC1(Nc2ccc(C)cc2)Oc2ccccc2O1,25,54*,17,-8,0.5
CCN1C(=O)[C@@H]2[C@@H](c3ccc(-c4ccc(F)cc4)cc3)N3CCC[C@@]3(C(=O)OC)[C@@H]2C1=O,2,/,/,-3,/
Cc1ccc(C)c(C(=O)COC(=O)c2n[nH]c3ccccc23)c1,27,/,/,-1,/
CCOc1ccc(N(C)c2ccc(/C=C3/SC(=S)NC3=O)cc2)cc1,-18,/,/,1,/
SMILES,PfGluPho inh,Diaph inh CS,G6PDH counter,HKDC1 inh,Diaph act CS
Oc1c(CN2CCOCC2)ccc2ccccc12,22,41,60*,23,0.6
CC(=O)c1c(NCc2ccccc2)nc(=O)n(-c2ccccc2)c1C,-16,9,3,5,0.9
COc1ccc2c(=O)c3c(=O)n(Cc4ccco4)c(-c4ccco4)nc3oc2c1,24,52*,3,19,0.5
Cc1ccc(S(=O)(=O)NC2c3cccc4cccc(c34)C2Sc2nncn2C)cc1 (centres undefined),1,6,10,-14,0.9
NC(=O)c1cc[n+](CC2=C(C(=O)O)N3C(=O)[C@@H](NC(=O)C(c4ccccc4)S(=O)(=O)[O-])[C@H]3SC2)cc1 (some centres undefined),71*,13,11,13,0.9
COc1cccc(C=NNC(=O)CCCC(=O)NN=Cc2cccc(OC)c2)c1,14,/,/,-4,/
Cc1ccccc1NC(=O)c1sc2nc3c(c(-c4ccco4)c2c1N)CCC3,13,53*,6,6,0.5
CCOC(=O)CC(=O)CSc1nc2c(sc(=S)n2-c2ccccc2)c(=O)[nH]1,-1,48,1,16,0.5
Fc1ccc(N=c2ssnc2Cl)c(F)c1,87*,18,1,-23,0.8
O=C1CCCC2=C1C(c1ccco1)Nc1ccc(C(=O)c3ccccc3)cc1N2 (centres undefined),1,68*,32,10,0.3
O=C(/C=C/c1ccc(Cl)cc1)c1ccc([N+](=O)[O-])o1,53,/,/,54*,/
CCOC(=O)c1c(C)oc2c1c(C=NCC1CCCO1)c(O)c1ccccc12 (centres undefined),47,75*,50*,15,0.3
CCCC(=O)OCCNc1cc(SCc2ccco2)c2nonc2c1[N+](=O)[O-],46,71*,-6,8,0.3
O=C1C2=C(c3ccccc31)[N+](=O)C1CCCCC1N2[O-] (centres undefined),25,76*,26,11,0.2
COc1ccc2nccc(/C=C/c3ccnc4ccc(OC)cc34)c2c1,54,/,/,18,/
O=C(Nc1sc2c(c1C(=O)O)CCC2)c1ccco1,14,20,-2,8,0.8
CN=C1C([N+](=O)[O-])=CC=C2C1=NC1(CCCCC1)N2O,-14,72*,40,-12,0.3
Cc1cccc(NC(=O)CCNS(=O)(=O)c2ccc3[nH]c(=O)oc3c2)c1,7,/,/,-6,/
Cc1cc(OC(=O)C(C)(C)C)c([N+](=O)[O-])c(=O)[nH]1,2,12,-1,-6,0.9
Cc1cc(/C=c2/sc3nc4ccccc4n3c2=O)c(C)n1-c1ccccn1,38,52*,10,5,0.5
Cc1ccc(N=Nc2c(N)[nH]n3c(=O)cc(C)nc23)cc1,-1,21,-2,-10,0.8
COc1ccc(CCNC(=O)c2cnn3c(C(F)F)cc(C)nc23)cc1OC,29,78*,5,31,0.2
O=C(O)CN1C(=O)NC2(CCOc3ccccc32)C1=O (centres undefined),-1,/,/,-7,/
Cc1ccc(CC(=O)Nc2ccncc2)cc1,-2,-7,20,-9,1.1
CCc1ccc(-n2c(C)cc(/C=N/NC(=O)c3ccncc3)c2C)cc1,27,84*,15,-4,0.2

# Source: PubChem
